In ChEMBL document CHEMBL3585244, “Click Chemistry in Lead Optimization of Boronic Acids as β-Lactamase Inhibitors” (J Med Chem, 2015):
≈ marks a conversion by molar mass, not a printed value.

Assays:
[1] = (§1) Inhibition of Enterobacter cloacae beta-lactamase P99 expressed in Escherichia coli AS226-51 incubated for 5 mins before nitrocefin substrate addition by spectrophotometry
Procedure, shortened: (§2)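 P99 expressed from pCS980 in E. coli AS226-51, grown in SOB with kanamycin at 37 °C and induced with 0.5 mM IPTG at A600 0.6. Purified by preparative isoelectric focusing, gel filtration and cation exchange. Inhibitor preincubated with enzyme for 5 min in 10 mM PBS pH 7.4 at room temperature. […] Ki = IC50/(1+[S]/Km).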

[2] = tested on: Enterobacter cloacae; experiment: as §1; settings: TDE = time-dependent effect; procedure, shortened: as §2
[3] = (§3) Inhibition of Pseudomonas aeruginosa beta-lactamase PDC3 expressed in Escherichia coli BL21 (DE3) RP CodonPlus incubated for 5 mins before nitrocefin substrate addition by spectrophotometry
Procedure, shortened: (§4)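 PDC-3 from P. aeruginosa 18SH subcloned in pET 24a, expressed in E. coli BL21(DE3) RP CodonPlus (37 °C, 0.5 mM IPTG at A600 0.6), purified by isoelectric focusing and FPLC.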

[4] = tested on: Pseudomonas aeruginosa; experiment: as §3; settings: TDE = time-dependent effect; procedure, shortened: as §4
[5] = tested on: Escherichia coli; experiment: Antimicrobial activity against wild type Escherichia coli DH10B by agar dilution method; type: functional
Procedure, shortened: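 MICs by cation-adjusted Mueller-Hinton agar dilution following CLSI standards. The E. coli DH10B host carried no β-lactamase gene.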

[6] = tested on: Escherichia coli; experiment: Antimicrobial activity against wild type Escherichia coli DH10B producing beta-lactamase PDC3 by agar dilution method; type: functional
Procedure, shortened: (§5)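 E. coli DH10B carrying bla genes in pBC SK(-) vector; MICs in µg/mL by agar dilution on cation-adjusted Mueller-Hinton agar per CLSI standards.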

[7] = tested on: Escherichia coli; experiment: Antimicrobial activity against wild type Escherichia coli DH10B producing beta-lactamase P99 by agar dilution method; type: functional; procedure, shortened: as §5
[8] = Inhibition of beta-lactamase PDC-3 (unknown origin) expressed in Escherichia coli DH10B assessed as cefotaxime MIC at 4 ug/ml by agar dilution method
Procedure, shortened: (§6)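 MICs by cation-adjusted Mueller-Hinton agar dilution following CLSI standards. E. coli DH10B carried blaPDC-3 (from P. aeruginosa 18SH) or blaP99 subcloned in pBC SK(-). Cefotaxime was varied from 0 to 64 µg/ml, with boronate held constant at 4 µg/ml.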

[9] = Inhibition of beta-lactamase P99 (unknown origin) expressed in Escherichia coli DH10B assessed as cefotaxime MIC at 4 ug/ml by agar dilution method; procedure, shortened: as §6
[10] = tested on: Escherichia coli; experiment: Potentiation of cefotaxime-induced antimicrobial effect against wild type Escherichia coli DH10B assessed as cefotaxime MIC at 4 ug/ml by agar dilution method; type: functional

For `CC(C)(O)c1cn(C[C@H](NC(=O)Cc2ccccc2)B(O)O)nn1`, the IC50 [1] was 660 nM, the inhibition [2] was “tde” and the IC50 [3] was 1180 nM. The time-dependent effect [4] was “tde”.
In the case of `CC(=O)N[C@@H](Cn1cc(C(=O)O)nn1)B(O)O`, the IC50 [1] is reported as 27100 nM, the inhibition [2] is reported as “tde” and the IC50 [3] is reported as 5000 nM. For the same compound, the time-dependent effect [4] was “tde”.
With `CC(C)(O)c1cn(C[C@H](NC(=O)Cc2cccs2)B(O)O)nn1` the IC50 [1] was 420 nM, the inhibition [2] was “tde” and the IC50 [3] was 250 nM. For the same compound, the time-dependent effect [4] was “tde”.
For `CC(=O)N[C@@H](Cn1cc(C(C)(C)O)nn1)B(O)O`, the IC50 [1] was 71000 nM, the inhibition [2] was “tde” and the IC50 [3] was 18400 nM. For the same compound, the time-dependent effect [4] was “tde”.
In the case of `CO/N=C(\C(=O)N[C@@H]1C(=O)N2C(C(=O)O)=C(COC(C)=O)CS[C@H]12)c1csc(N)n1` [CEFOTAXIME], the MIC [5] is reported as < 0.125 µg/mL, the MIC [6] is reported as 16 µg/mL (≈ 35.1 µM) and the MIC [7] is reported as 16 µg/mL (≈ 35.1 µM).
For `O=C(Cc1ccccc1)N[C@@H](Cn1cc(-c2cccc(C(=O)O)c2)nn1)B(O)O`, the IC50 [1] was 110 nM, the inhibition [2] was “tde” and the IC50 [3] was 120 nM. For the same compound, the time-dependent effect [4] was “tde”.
Work on `O=C(Cc1cccs1)N[C@@H](Cn1cc(C(=O)O)nn1)B(O)O` yielded an MIC [8] of 0.5 µg/mL, an IC50 [1] of 140 nM and a Ki [1] of 23 nM. For the same compound, the inhibition [2] was “tde”, the MIC [9] was 2 µg/mL and the IC50 [3] was 35 nM. For the same compound, the Ki [3] was 4 nM, the time-dependent effect [4] was “tde” and the MIC [10] was < 0.125 µg/mL.
For `O=C(Cc1cccs1)N[C@@H](Cn1cc(-c2cccc(C(=O)O)c2)nn1)B(O)O`, the MIC [8] was 1 µg/mL, the IC50 [1] was 84 nM and the Ki [1] was 14 nM. The inhibition [2] was “tde”, the MIC [9] was 4 µg/mL and the IC50 [3] was 67 nM. The Ki [3] was 8 nM, the time-dependent effect [4] was “tde” and the MIC [10] was < 0.125 µg/mL.
For `O=C(Cc1cccs1)NCB(O)O`, the MIC [8] was 2 µg/mL, the IC50 [1] was 2700 nM and the Ki [1] was 450 nM. The inhibition [2] was “tde”, the MIC [9] was 2 µg/mL and the IC50 [3] was 3300 nM. For the same compound, the Ki [3] was 411 nM, the time-dependent effect [4] was “tde” and the MIC [10] was < 0.125 µg/mL.
Work on `O=C(Cc1cccs1)N[C@@H](Cc1cccc(C(=O)O)c1)B(O)O` yielded an MIC [8] of 4 µg/mL, an IC50 [1] of 100 nM and a Ki [1] of 15 nM. The inhibition [2] was “tde”, the MIC [9] was 4 µg/mL and the IC50 [3] was 150 nM. For the same compound, the Ki [3] was 13 nM, the time-dependent effect [4] was “tde” and the MIC [10] was < 0.125 µg/mL.
In the case of `Nc1cccc(-c2cn(C[C@H](NC(=O)Cc3ccccc3)B(O)O)nn2)c1`, the IC50 [1] is reported as 600 nM, the inhibition [2] is reported as “tde” and the IC50 [3] is reported as 400 nM. For the same compound, the time-dependent effect [4] was “tde”.
For `Nc1cccc(-c2cn(C[C@H](NC(=O)Cc3cccs3)B(O)O)nn2)c1`, the IC50 [1] was 360 nM, the inhibition [2] was “tde” and the IC50 [3] was 280 nM. The time-dependent effect [4] was “tde”.
For `O=C(Cc1cccs1)N[C@@H](Cn1ccnn1)B(O)O`, the IC50 [1] was 800 nM, the Ki [1] was 134 nM and the inhibition [2] was “tde”. For the same compound, the IC50 [3] was 1300 nM, the Ki [3] was 164 nM and the time-dependent effect [4] was “tde”.
For `CC(=O)N[C@@H](Cn1cc(-c2ccccc2)nn1)B(O)O`, the IC50 [1] was 13200 nM, the inhibition [2] was “tde” and the IC50 [3] was 9300 nM. For the same compound, the time-dependent effect [4] was “tde”.
For `O=C(Cc1ccccc1)N[C@@H](Cn1cc(-c2ccccc2)nn1)B(O)O`, the IC50 [1] was 150 nM, the inhibition [2] was “tde” and the IC50 [3] was 300 nM. The time-dependent effect [4] was “tde”.
With `O=C(Cc1ccccc1)N[C@@H](Cn1cc(C(=O)O)nn1)B(O)O` the IC50 [1] was 110 nM, the inhibition [2] was “tde” and the IC50 [3] was 230 nM. For the same compound, the time-dependent effect [4] was “tde”.
With `O=C(Cc1cccs1)N[C@@H](Cn1cc(-c2ccccc2)nn1)B(O)O` the IC50 [1] was 320 nM, the inhibition [2] was “tde” and the IC50 [3] was 300 nM. The time-dependent effect [4] was “tde”.
